Measurements: ChEMBL document CHEMBL4613272, “Anti-HIV-Active Nucleoside Triphosphate Prodrugs” (J Med Chem, 2020)

Legend:
[1] = Half life in pH 7.3 phosphate buffered saline in presence of pig liver esterase by HPLC analysis; type: ADME, Sus scrofa
In short: (§1)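 Prodrug diluted from 50 mM DMSO stock through a 6.0 mM intermediate into DMSO/50 mM PBS pH 7.3. Started with pig liver esterase (3 mg/mL solution in PBS) and shaken at 37 °C, 800 rpm. Aliquots quenched in MeOH at intervals, filtered, stored in liquid nitrogen and analysed by RP18 HPLC.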

[2] = Half life in pH 7.3 phosphate buffered saline by HPLC analysis; type: physicochemical
In short: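 Prodrug from 50 mM DMSO-d6 stock diluted to 1.9 mM with water/DMSO-d6. Reaction started by adding phosphate buffer (50 mM stock, pH 7.3). Products followed by analytical RP18 HPLC with TBAA or TEAA buffer/acetonitrile gradient.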

[3] = Cytotoxicity against human CEM cells assessed as reduction in cell proliferation; type: cell-based; settings: CEM cells (CCRF-CEM)
In short: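 CC50 is the compound concentration inhibiting CEM CD4+ T-cell proliferation by 50%. Mean ± SD of n=2-3 independent experiments.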

[4] = tested on: Human immunodeficiency virus 1; assay: Antiviral activity against HIV1 HE infected in human CEM/0 cells assessed as inhibition of virus-induced giant cell formation measured after 4 to 5 days by microscopic analysis; settings: Human immunodeficiency virus 1, HE, CCRF-CEM
[5] = tested on: Human immunodeficiency virus 2; assay: Antiviral activity against HIV2 ROD infected in thymidine kinase-deficient human CEM cells assessed as inhibition of virus-induced giant cell formation measured after 4 to 5 days by microscopic analysis; settings: Human immunodeficiency virus 2, ISOLATE ROD, CCRF-CEM
[6] = Prodrug conversion in pH 7.3 phosphate buffered saline assessed as pig liver esterase-mediated d4TTP formation by HPLC analysis; type: ADME, Sus scrofa; settings: in vitro; in short: as §1
[7] = tested on: Human immunodeficiency virus 2; assay: Antiviral activity against HIV2 ROD infected in human CEM/0 cells assessed as inhibition of virus-induced giant cell formation measured after 4 to 5 days by microscopic analysis; settings: Human immunodeficiency virus 2, ISOLATE ROD, CCRF-CEM
[8] = Selectivity index, ratio of CC50 for human CEM cells to EC50 for HIV1 HE infected in human CEM/0 cells; settings: CEM cells (CC50) and HIV1 HE infected CEM/0 cells (EC50)
[9] = Half life in human CEM/0 cell extracts by HPLC analysis; type: ADME, CCRF-CEM
In short: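 Cell extract prepared from CEM cells grown in RPMI-1640-based medium to ~3·10^6 cells/mL. Cells washed twice in cold PBS, resuspended at 10^8 cells/mL, sonicated, cleared at 10,000 rpm and stored at -80 °C. Prodrug at 6.0 mM hydrolysis solution in DMSO-d6 mixed with water and extract at 37 °C over time. Samples iced, sonicated and centrifuged; supernatant analysed by RP18 HPLC. t1/2 calculated as for chemical hydrolysis.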

SMILES: CCCCCCCCCCCCOC(=O)Oc1ccc(COP(=O)(OCc2ccc(OC(=O)OCCCC)cc2)OP(=O)(O)OP(=O)(O)OC[C@@H]2C=C[C@H](n3cc(C)c(=O)[nH]c3=O)O2)cc1.N.N (stereo partly specified)
- half-life [1]: 0.28 h
- half-life [2]: 107 h
- CC50 [3]: 54000 nM
- EC50 [4]: 730 nM
- EC50 [5]: 1120 nM
- Drug metabolism [6]: Metabolite_Detected
- EC50 [7]: 170 nM
- selectivity ratio [8]: 74

SMILES: CCCCCCCCCOC(=O)Oc1ccc(COP(=O)(OCc2ccc(OC(=O)CC)cc2)OP(=O)(O)OP(=O)(O)OC[C@@H]2C=C[C@H](n3cc(C)c(=O)[nH]c3=O)O2)cc1.N.N (stereo partly specified)
- half-life [2]: 25 h
- CC50 [3]: 84000 nM
- EC50 [4]: 73 nM
- EC50 [5]: 1760 nM
- EC50 [7]: 40 nM
- selectivity ratio [8]: 1150

SMILES: CCCCCCCCCOC(=O)Oc1ccc(COP(=O)(OCc2ccc(OC(=O)OCCCCCCCCC)cc2)OP(=O)(O)OP(=O)(O)OC[C@@H]2C=C[C@H](n3cc(C)c(=O)[nH]c3=O)O2)cc1.N.N
- half-life [2]: 101 h
- CC50 [3]: 34000 nM
- EC50 [4]: 340 nM
- EC50 [5]: 230 nM
- EC50 [7]: 90 nM
- selectivity ratio [8]: 100

SMILES: CCCCCCCCCCCOC(=O)Oc1ccc(COP(=O)(OCc2ccc(OC(=O)CC)cc2)OP(=O)(O)OP(=O)(O)OC[C@@H]2C=C[C@H](n3cc(C)c(=O)[nH]c3=O)O2)cc1.N.N (stereo partly specified)
- half-life [2]: 52 h

SMILES: CCCCCCCCCCCCOC(=O)Oc1ccc(COP(=O)(OCCC#N)OP(=O)(O)OP(=O)(O)OC[C@@H]2C=C[C@H](n3cc(C)c(=O)[nH]c3=O)O2)cc1.N.N (stereo partly specified)
- half-life [2]: 30 h
- CC50 [3]: > 100000 nM
- EC50 [4]: 470 nM
- EC50 [5]: 2480 nM
- EC50 [7]: 230 nM
- selectivity ratio [8]: > 212

SMILES: CCCCCCCCCCCCOC(=O)Oc1ccc(COP(=O)(OCc2ccc(OC(=O)CC)cc2)OP(=O)(O)OP(=O)(O)OC[C@@H]2C=C[C@H](n3cc(C)c(=O)[nH]c3=O)O2)cc1.N.N (stereo partly specified)
- half-life [1]: 0.44 h
- half-life [2]: 66 h
- CC50 [3]: 33000 nM
- EC50 [4]: 61 nM
- EC50 [5]: 640 nM
- Drug metabolism [6]: Metabolite_Detected
- EC50 [7]: 130 nM
- selectivity ratio [8]: 541

SMILES: CCCCCCCCCCCCCCOC(=O)Oc1ccc(COP(=O)(OCc2ccc(OC(=O)CCCC)cc2)OP(=O)(O)OP(=O)(O)OC[C@@H]2C=C[C@H](n3cc(C)c(=O)[nH]c3=O)O2)cc1.N.N (stereo partly specified)
- half-life [2]: 69 h

SMILES: CCCCCCCCCCCC(=O)Oc1ccc(COP(=O)(O)OP(=O)(O)OP(=O)(O)OC[C@@H]2C=C[C@H](n3cc(C)c(=O)[nH]c3=O)O2)cc1.N.N.N
- half-life [2]: 460 h

SMILES: CCCCCCOC(=O)Oc1ccc(COP(=O)(O)OP(=O)(O)OP(=O)(O)OC[C@@H]2C=C[C@H](n3cc(C)c(=O)[nH]c3=O)O2)cc1.N.N.N
- half-life [2]: 544 h

SMILES: CCCCCCCCCCCCCCOC(=O)Oc1ccc(COP(=O)(OCc2ccc(OC(=O)CC)cc2)OP(=O)(O)OP(=O)(O)OC[C@@H]2C=C[C@H](n3cc(C)c(=O)[nH]c3=O)O2)cc1.N.N (stereo partly specified)
- half-life [2]: 74 h

SMILES: CCCCCCCCCCCCCCCCOC(=O)Oc1ccc(COP(=O)(O)OP(=O)(O)OP(=O)(O)OC[C@@H]2C=C[C@H](n3cc(C)c(=O)[nH]c3=O)O2)cc1.N.N.N
- half-life [2]: > 1600 h
- CC50 [3]: 61000 nM
- EC50 [4]: 500 nM
- EC50 [5]: 1460 nM
- EC50 [7]: 290 nM
- selectivity ratio [8]: 122

SMILES: Cc1cn([C@H]2C=C[C@@H](COP(=O)(O)OP(=O)(O)OP(=O)(O)O)O2)c(=O)[nH]c1=O [STAVUDINE TRIPHOSPHATE]
- half-life [2]: > 500 h

SMILES: CCCCCCCCCCCCCCCCOC(=O)Oc1ccc(COP(=O)(OCCC#N)OP(=O)(O)OP(=O)(O)OC[C@@H]2C=C[C@H](n3cc(C)c(=O)[nH]c3=O)O2)cc1.N.N (stereo partly specified)
- half-life [2]: 56 h
- CC50 [3]: 53000 nM
- EC50 [4]: 530 nM
- EC50 [5]: 3260 nM
- EC50 [7]: 300 nM
- selectivity ratio [8]: 100

SMILES: CCCCCCCCCCCCCCCCCCOC(=O)Oc1ccc(COP(=O)(OCc2ccc(OC(=O)OCCCC)cc2)OP(=O)(O)OP(=O)(O)OC[C@@H]2C=C[C@H](n3cc(C)c(=O)[nH]c3=O)O2)cc1.N.N (stereo partly specified)
- half-life [2]: 111 h

SMILES: Cc1cn([C@H]2C=C[C@@H](CO)O2)c(=O)[nH]c1=O [STAVUDINE]
- CC50 [3]: > 50000 nM
- EC50 [5]: 31000 nM
- selectivity ratio [8]: > 116

SMILES: CCCCCCCCCOC(=O)Oc1ccc(COP(=O)(OCc2ccc(OC(=O)CCCCCCCCC)cc2)OP(=O)(O)OP(=O)(O)OC[C@@H]2C=C[C@H](n3cc(C)c(=O)[nH]c3=O)O2)cc1.N.N (stereo partly specified)
- half-life [2]: 81 h
- CC50 [3]: 37000 nM
- EC50 [4]: 110 nM
- EC50 [5]: 150 nM
- EC50 [7]: 90 nM
- selectivity ratio [8]: 336

SMILES: CCCCCCCCCCCCCCCCOC(=O)Oc1ccc(COP(=O)(OCc2ccc(OC(=O)CCCCCCCCC)cc2)OP(=O)(O)OP(=O)(O)OC[C@@H]2C=C[C@H](n3cc(C)c(=O)[nH]c3=O)O2)cc1.N.N (stereo partly specified)
- half-life [2]: 85 h
- CC50 [3]: 16000 nM
- EC50 [4]: 160 nM
- EC50 [5]: 240 nM
- EC50 [7]: 78 nM
- selectivity ratio [8]: 100

SMILES: CCCCCCCCCCCCOC(=O)Oc1ccc(COP(=O)(OCc2ccc(OC(=O)C(C)C)cc2)OP(=O)(O)OP(=O)(O)OC[C@@H]2C=C[C@H](n3cc(C)c(=O)[nH]c3=O)O2)cc1.N.N (stereo partly specified)
- half-life [2]: 70 h

SMILES: CCCCCCCCCCCCCCCCOC(=O)Oc1ccc(COP(=O)(OCc2ccc(OC(C)=O)cc2)OP(=O)(O)OP(=O)(O)OC[C@@H]2C=C[C@H](n3cc(C)c(=O)[nH]c3=O)O2)cc1.N.N (stereo partly specified)
- half-life [2]: 81 h

SMILES: CCCCCCCCCCCCCCCCCCOC(=O)Oc1ccc(COP(=O)(OCc2ccc(OC(=O)CCCC)cc2)OP(=O)(O)OP(=O)(O)OC[C@@H]2C=C[C@H](n3cc(C)c(=O)[nH]c3=O)O2)cc1.N.N (stereo partly specified)
- half-life [2]: 74 h
- CC50 [3]: 58000 nM
- EC50 [4]: 55 nM
- EC50 [5]: 560 nM
- EC50 [7]: 25 nM
- selectivity ratio [8]: 1050

SMILES: CCCCCCCCCCCCOC(=O)Oc1ccc(COP(=O)(O)OP(=O)(O)OP(=O)(O)OC[C@@H]2C=C[C@H](n3cc(C)c(=O)[nH]c3=O)O2)cc1.N.N.N
- half-life [2]: 625 h
- CC50 [3]: > 100000 nM
- EC50 [4]: 330 nM
- EC50 [5]: 1980 nM
- EC50 [7]: 250 nM
- selectivity ratio [8]: > 303

SMILES: CCCCCCCCCCOC(=O)Oc1ccc(COP(=O)(OCc2ccc(OC(=O)CC)cc2)OP(=O)(O)OP(=O)(O)OC[C@@H]2C=C[C@H](n3cc(C)c(=O)[nH]c3=O)O2)cc1.N.N (stereo partly specified)
- half-life [2]: 34 h

SMILES: CCCCCCCCCCCCCCCCOC(=O)Oc1ccc(COP(=O)(OCc2ccc(OC(=O)CCCCCC)cc2)OP(=O)(O)OP(=O)(O)OC[C@@H]2C=C[C@H](n3cc(C)c(=O)[nH]c3=O)O2)cc1.N.N (stereo partly specified)
- half-life [2]: 89 h

SMILES: CCCCCCCCCCCCCCCCOC(=O)Oc1ccc(COP(=O)(OCc2ccc(OC(=O)CC(C)C)cc2)OP(=O)(O)OP(=O)(O)OC[C@@H]2C=C[C@H](n3cc(C)c(=O)[nH]c3=O)O2)cc1.N.N (stereo partly specified)
- half-life [2]: 77 h

SMILES: CCCCCCCCCCCCOC(=O)Oc1ccc(COP(=O)(OCc2ccc(OC(=O)CCC)cc2)OP(=O)(O)OP(=O)(O)OC[C@@H]2C=C[C@H](n3cc(C)c(=O)[nH]c3=O)O2)cc1.N.N (stereo partly specified)
- half-life [2]: 75 h

SMILES: CCCCCCCCCCCCCCCCOC(=O)Oc1ccc(COP(=O)(OCc2ccc(OC(=O)CCCCCCCC)cc2)OP(=O)(O)OP(=O)(O)OC[C@@H]2C=C[C@H](n3cc(C)c(=O)[nH]c3=O)O2)cc1.N.N (stereo partly specified)
- half-life [1]: 13.8 h
- half-life [2]: 90 h
- half-life [9]: 6.4 h
- Drug metabolism [6]: Metabolite_Detected

SMILES: CCCCCCCCCCCCCCCOC(=O)Oc1ccc(COP(=O)(OCc2ccc(OC(=O)CCCC)cc2)OP(=O)(O)OP(=O)(O)OC[C@@H]2C=C[C@H](n3cc(C)c(=O)[nH]c3=O)O2)cc1.N.N (stereo partly specified)
- half-life [2]: 74 h
